Source: PubChem (several laboratories)
XBP1 UPR activ: activators of adaptive arm of unfolded protein response (XBP1). CHO-XBP1 luciferase reporter, IRE1-XBP1 UPR activation, luminescence; percent of tunicamycin response, DMSO as zero. activation, % at 20 µM. actives 0.33% (n = 330,000). AID 463104;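 active = versus positive control, 20 µM dose yields 30% or more activation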;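 also: 100% = tunicamycin at 10 µg/mL and 0% = DMSO only wells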
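Material: IRE1-XBP1 luciferase reporter CHO line / Quantity: one thousand reporter cells per well / Buffer or medium: F12 with 10% serum / Compound: 20 µM single concentration, DMSO 1% / Times: 6 h treatment, 37 °C / Detection: Steady-Glo luciferase glow luminescence, 10 min after reagent addition / Benchmarks: tunicamycin high, DMSO low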
CHOP UPR activ: apoptotic UPR (CHOP) activation | CHO-CHOP luciferase reporter, luminescence; percent of tunicamycin response over DMSO baseline | activation, % at 10 µM | actives 0.34% (n = 330,000);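 active = at 10 µM dose, activation of 40% or more, normalized to positive control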;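 also: 100% = tunicamycin at 10 µg/mL and 0% = DMSO alone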
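System: CHO-CHOP luciferase reporter cell line; amount: 500 cells/well; buffer or medium: F12 medium containing 10% fetal bovine serum; incubation: 6 h compound exposure at 37 °C after overnight seeding; measured by: luciferase luminescence after 10 min with Steady-Glo reagent; evaluation: % reporter activation, DMSO baseline versus tunicamycin full activation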
Hep lipid drop: modulators of hepatic lipid droplet formation; AID 1656; actives 0.4% (n = 240,000); inhibition, % at 6.5 µM; AML12 mouse hepatocytes, oleate lipid droplets, BODIPY imaging;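 active = lipid droplet intensity inhibited by at least 50%, with more than 500 cells counted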
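Assay system: AML12 hepatocytes (mouse); Probe or stimulus: oleic acid at 100 µM to induce lipid droplet formation; Dosing: compound at 6.5 µM only; Schedule: compound with oleate, overnight; Detection: fluorescence imaging, 20x objective, two fields per well; Measure: % inhibition of lipid droplet signal.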
TMEM16A inh: blocks the mouse calcium-activated chloride channel TMEM16A; HEK293 TMEM16A/YFP iodide influx fluorescence, ionomycin; normalized B-score (activity score, 25-100; higher = stronger inhibition) at 10 µM; actives 1.2% (n = 310,000);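 active = ratio plate-corrected score three or more library SD toward inhibition, starting fluorescence score within five deviations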;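 also: score derived from kinetic fluorescence span divided by baseline fluorescence per well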
Target sequence (Q8BHY3 whole entry, looked up): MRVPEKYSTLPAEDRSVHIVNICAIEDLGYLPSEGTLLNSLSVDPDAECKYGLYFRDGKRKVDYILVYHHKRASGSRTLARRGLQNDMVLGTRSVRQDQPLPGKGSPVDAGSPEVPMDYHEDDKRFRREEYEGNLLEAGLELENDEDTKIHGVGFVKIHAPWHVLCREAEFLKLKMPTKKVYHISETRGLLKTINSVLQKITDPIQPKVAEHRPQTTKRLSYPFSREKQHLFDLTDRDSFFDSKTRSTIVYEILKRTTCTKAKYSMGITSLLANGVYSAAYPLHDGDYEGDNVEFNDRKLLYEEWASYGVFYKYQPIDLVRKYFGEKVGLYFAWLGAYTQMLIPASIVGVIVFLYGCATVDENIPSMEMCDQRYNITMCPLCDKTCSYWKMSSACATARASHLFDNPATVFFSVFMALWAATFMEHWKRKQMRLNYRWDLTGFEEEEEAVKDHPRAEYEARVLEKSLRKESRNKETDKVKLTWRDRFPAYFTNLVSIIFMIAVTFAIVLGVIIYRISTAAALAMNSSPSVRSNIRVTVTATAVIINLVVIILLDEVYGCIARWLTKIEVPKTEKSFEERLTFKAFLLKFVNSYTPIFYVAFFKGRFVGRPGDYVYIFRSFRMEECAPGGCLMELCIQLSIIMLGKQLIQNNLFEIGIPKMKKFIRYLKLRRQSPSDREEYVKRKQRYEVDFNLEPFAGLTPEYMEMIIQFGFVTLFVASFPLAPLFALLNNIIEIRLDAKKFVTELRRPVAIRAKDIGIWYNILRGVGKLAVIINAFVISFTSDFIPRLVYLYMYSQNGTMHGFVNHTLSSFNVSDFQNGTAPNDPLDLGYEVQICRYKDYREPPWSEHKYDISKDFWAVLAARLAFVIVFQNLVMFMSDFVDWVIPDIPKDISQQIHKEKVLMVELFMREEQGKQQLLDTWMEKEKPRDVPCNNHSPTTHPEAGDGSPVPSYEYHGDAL
CHOP inh: blocks CHOP induction under ER stress; inhibition, % at 10 µM; CHO-K1 CHOP-promoter luciferase, tunicamycin-induced, 15-18 h; actives 3.8% (n = 220,000);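 active = compounds that reduced the stress-induced luciferase reporter signal by more than about 70% of percent inhibition, limit read from the data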;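 also: 0% = tunicamycin plus vehicle and 100% = wells without tunicamycin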
TMEM16A act: activators or potentiators of mouse TMEM16A chloride channel; Q8BHY3; HEK293 TMEM16A/YFP-H148Q/I152L, iodide quench fluorescence; stronger effect = lower value; B-score at 10 µM; actives 0.3% (n = 340,000); AID 623877;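 active = fluorescence-ratio B-score plate-corrected deviation score at least 3 library SD below zero, with starting fluorescence score within 5 deviations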;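 also: channel opened by trigger with iodide after compound preincubation; score built on the fluorescence ratio of max minus min over baseline; more negative score means more quench and so TMEM16A activation or potentiation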
The depositor's hits bear a star; i = inactive; . = not tested or not shown. A selection: hits, their analogues and other compounds. The true share with any hit is near 4.2%.

SMILES	XBP1 UPR activ	CHOP UPR activ	Hep lipid drop	TMEM16A inh	CHOP inh	TMEM16A act
CCC(=O)/C=C1/Sc2ccccc2N1CC	-2	2	-2	i	34	i
Cc1cccc(OCCCC(=O)Nc2nc3ccccc3[nH]2)c1	-1	-1	-18	i	73*	i
CCN(CC)c1nc2c(c(=O)[nH]c(=O)n2C)n1CCCc1ccccc1	6	-2	-15	i	.	i
NC(=O)C1CCCN(C(=O)c2cccc(NC(=O)c3cccs3)c2)C1 (stereo not given)	-1	1	.	.	.	i
Cc1csc2ncnc(N3CCN(S(=O)(=O)c4cccc(C(F)(F)F)c4)CC3)c12	-3	7	-36	100*	.	i
C=CCNC(=S)N/N=C/c1ccc(C(C)(C)C)cc1	.	.	11	.	95*	i
O=c1[nH]c(C2C3CC4CC(C3)CC2C4)nc2ccccc12 (stereo not given)	-1	-1	9	i	73*	i
O=C(Nc1ccc2c(c1)OCO2)c1cc(-c2cccc(O)c2)on1	-1	9	2	i	.	i
O=C(O)CCCCCC[C@H]1C(=O)NC(=O)N1CC[C@@H](O)C1CCCCC1	.	.	.	.	1	.
COc1ccc(NC(=O)Cc2ccc(Cl)c(Cl)c2)cn1	1	0	-9	i	31	i
Cc1ccc(NC(=O)C(OC(=O)c2ccc(F)cc2)c2ccccc2)cc1Cl (stereo not given)	.	.	-19	i	73*	i
CCN(C(=O)CSc1nnc2c3ccccc3n(CC)c2n1)C1CCS(=O)(=O)C1 (stereo not given)	1	0	-3	i	-8	i
O=C(Nc1ccc(Cl)cc1F)C1CC(=O)N(Cc2ccco2)C1 (stereo not given)	-1	3	.	.	.	i
C=CCn1c(=O)c2c3c(sc2n2c(Nc4ccc(C(=O)OCC)cc4)nnc12)CCCC3	8	4	-2	i	88*	i
CN(CC(=O)Nc1cccc(S(=O)(=O)NC2=NCCC2)c1)Cc1cccc(F)c1	-3	-1	.	.	.	i
CCc1ccccc1S(=O)(=O)Cc1ccc(C(=O)NCc2ccc3c(c2)OCO3)o1	-2	0	.	i	87*	i
O=C1NC2(CCCCO2)CO1 (stereo not given)	-5	-2	-8	i	.	-11*
CC/C(=N\Nc1ccc([N+](=O)[O-])cc1)c1ccccc1	2	1	2	i	75*	i
O=C(COC(=O)c1ccco1)Nc1ccc([N+](=O)[O-])cc1Cl	-1	3	.	.	.	-26*
Cc1ccc(NC(=S)Nc2cc(-c3ccccc3)[nH]n2)cc1Cl	0	2	-5	i	84*	i
CCN(CC)CCN1C(=O)C2C(C(=O)Nc3cc(C)cc(C)c3)C3C=CC2(O3)C1C(=O)NC1CCCCC1 (stereo not given)	1	1	-2	i	.	i
Cc1ccc(C(=O)N(c2ccccc2)C2CC(C)N(C(=O)c3ccco3)c3ccccc32)cc1 (stereo not given)	-2	-2	-1	i	12	.
COc1cccc(-n2c(SCC(=O)N3CCCCC3)nc3c([nH]c4ccccc43)c2=O)c1	9	3	2	i	71*	i
O=C(CN1CCC(n2nnc3cc(C(F)(F)F)ccc32)CC1)Nc1ccc2c(c1)CCC2	-5	-2	-9	i	78*	i
Cc1cccc(N=CC=C2OC(C)(C)C(C)(C)O2)c1	1	2	0	i	8	i
SMILES	XBP1 UPR activ	CHOP UPR activ	Hep lipid drop	TMEM16A inh	CHOP inh	TMEM16A act
O=C(Nc1ccc(N2CCOCC2)c(S(=O)(=O)Nc2ccccc2Cl)c1)c1ccccc1	-3	-3	.	.	.	i
Cc1ccc(CNC(=O)c2ccc([N+](=O)[O-])o2)cc1	-1	-2	.	i	-14	i
Cc1cccc(C)c1NC(=O)C1(N(Cc2ccco2)C(=O)CC2NC(=O)NC2=O)CCCCC1 (stereo not given)	-3	-1	1	i	77*	i
CC(=O)c1ccc(S(=O)(=O)N(C)CCCC(=O)NCc2ccc3c(c2)OCO3)cc1	-2	-2	.	.	.	-5.8*
CC(C)CCN1CCN(Cc2ccc(C#CC(C)(C)O)s2)CC1CCO (stereo not given)	0	0	-3	i	8	-8.5*
CCCc1cc(C(=O)Nc2ccc(C(=O)c3ccc(F)cc3)cc2)n(C)n1	-4	-1	-5	100*	.	i
Cc1nc(CCNC(=O)CC2C(=O)NCCN2CC(C)C)nc2c1CCC2 (stereo not given)	-1	-1	40	i	.	i
CCOc1ccc(Oc2ccc(C(F)(F)F)cc2N)cc1	-2	5	6	i	78*	i
Cc1ccc(C(C)(C)C)c(SCC(=O)Nc2nnc(C)s2)c1	-8	1	-1	i	.	i
COc1cc(OC)cc(OC(=O)c2ccc3c(=O)n4c(nc3c2)CCC4)c1	7	4	.	i	.	i
Cc1ccc(SCC(=O)NC(=O)NCCC(C)C)c(C)c1	-1	-1	-3	i	81*	i
CCCc1nc(SCC(=O)Nc2cc(Cl)ccc2OC)c2c(=O)n(C)c(=O)n(C)c2n1	3	0	35	.	79*	.
O=C(N/N=C/c1ccc(F)cc1)c1sccc1OCc1ccc(F)cc1	3	0	.	i	-25	i
Cc1cccc(-c2nc(=S)c3c(o2)CCCC3)c1	1	5	-8	i	77*	i
C=CC[n+]1c(-c2ccc(C)cc2)csc1Nc1ccc(NC(C)=O)cc1	.	.	-20	.	85*	i
Cc1c(NC(=O)CN2C(=O)NC(C)(c3ccccc3)C2=O)c(=O)n(-c2ccccc2)n1C (stereo not given)	-2	0	0	i	82*	i
CCOc1ccc(C(=O)Oc2ccc(NC(C)=O)cc2)cc1	-2	-3	15	i	83*	.
NS(=O)(=O)c1ccc(NC(=S)NC2CC2)cc1	6	0	0	i	5	i
COc1ccccc1OCCCOc1ccc(/C=C2\SC(=O)NC2=O)cc1OC	-3	3	19	i	.	i
